Reference: PubChem BioAssay
Records with an inconclusive call do not appear.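 How the source made its calls, unless noted: active means viability at or below 27.92% in each of two runs, the all-compound median minus 4 SD; inconclusive means no clear call, values can overlap the other calls; inactive means the rest.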

How the values were obtained:
[1] = S. cerevisiae growth inhibition in permissive medium (OD615), pilot counter-assay for S. cerevisiae lifespan shortening project, permissive growth control (AID 705;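 active means growth inhibition above 25% in both replicates, a cutoff set 3 SD above the mean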); conditions: OD615, 24 h, at 10 µM, stronger effect = higher value
In short: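 System: S. cerevisiae with engineered DeaD lifespan system. Medium: SC raffinose/galactose permissive medium. Doses: single compound dose of 10 µM, 0.25% DMSO final. Schedule: 24 h exposure, 30 °C. Measured by: OD615 turbidity read. Read-out: growth inhibition.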

[2] = S. cerevisiae growth inhibition in restrictive medium, OD615, pilot screen, restrictive growth control, yeast lifespan reduction project (AID 706;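 active means growth inhibition above a set limit, 3 SD over mean compound inhibition, in both replicates, cut at about 43% in these data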;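 further: modified DeaD lifespan yeast strain shifted to restrictive glucose medium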); conditions: OD615, 48 h, at 10 µM, stronger effect = higher value
In short: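 Assay system – genetically modified Saccharomyces cerevisiae, DeaD replicative lifespan assay strain · Medium – CSMM-D glucose medium · Doses – 10 µM compound, 0.25% DMSO · Times – 4 h pre-incubation, 48 h exposure at 30 °C · Signal – optical density at 615 nm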

[3] = doxorubicin toxicity protection in MRP-1 cells – H69AR cells, CellTiter-Glo, duplicate, MRP-1 activator project, pilot screen (AID 807;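 active means viability increase at or above a cutoff of the median across tested compounds plus 3 SD, cut at about 8.5% in these data, passing the limit was not always enough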;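 further: compound pretreatment 18-22 h then 72 h combined with doxorubicin; 0% = doxorubicin alone and 100% = vehicle without doxorubicin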); conditions: H69AR viability with doxorubicin, CellTiter-Glo luminescence; at 10 µM; stronger effect = higher value
[4] = viability of HCT116 without oncogenic beta-catenin – human colon tumor cells, pilot screen (AID 823;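 active means cell viability at or below a set limit in both duplicate runs, the limit being the all-compound median minus 4 SD, cut at about 23% in these data, passing the limit was not always enough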;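 further: 0% = wells killed by 20 µM Hyamine and 100% = untreated DMSO cell wells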); conditions: HCT116 beta-catenin knockout viability, CellTiter-Glo, 60 h; at 10 µM; stronger effect = lower value
[5] = viability of PTEN-null HCT116 cells – cell-based, HCT116 clonal line, CellTiter-Glo, pilot screen (AID 824); conditions: HCT116 PTEN-deleted viability, 60 h, at 10 µM, stronger effect = lower value;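 further: 0% = 20 µM Hyamine control and 100% = vehicle cell control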
[6] = RAM pathway blockade in budding yeast – dse1pr::URA3 reporter, 5-FOA selection, pilot screen (AID 869;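 active means inhibition over a set limit, the all-compound mean plus 3 SD, in both replicate runs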;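 further: 0% = DMSO wells with no growth and 100% = 10 µM 1-NA-PP1 with full growth; RAM network block rescues cells from 5-FOA so hits raise OD615 growth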); conditions: S. cerevisiae dse1pr::URA3 5-FOA growth, OD615, 2 d; at 10 µM; stronger effect = higher value; strain carries analog-sensitive mutant Cbk1 kinase
[7] = RAM signaling pathway blockade in yeast – S. cerevisiae, Pdr1DBD-CYC8 efflux-inhibited sensitized strain, primary screen (AID 1298;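 active means RAM network inhibition above 8.4% in each of two replicates, 3 SD over the compound average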;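 further: 0% = DMSO untreated cells without growth and 100% = 10 µM 1-NA-PP1 full growth; higher means more yeast growth rescued from 5-FOA killing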); conditions: S. cerevisiae cbk1-as DSE1-URA3 strain, 5-FOA growth OD615, 2 d; at 50 µM; stronger effect = higher value

O=C(O)c1ccccc1SC1CC(=O)N(C2CCCCC2)C1=O (stereo not drawn)
inactive: growth inhibition [1] -14.3% | growth inhibition [2] -1.75% | viability increase [3] -2.78% | viability [4] 90.7% | viability [5] 94.3% | inhibition [6] 1.17% | RAM network inhibition [7] 1.06%

Cc1ccc2c(c1)C1(C(=O)N2C)N2CC3(C)CN1CC(C)(C2)C3=O (stereo not drawn)
inactive: growth inhibition [1] 6.63% | growth inhibition [2] 0.76% | viability increase [3] -2.2% | viability [4] 99.1% | viability [5] 99% | inhibition [6] 1.27% | RAM network inhibition [7] 0.11%

Cn1c(C(=O)NCc2ccccn2)cc2c(=O)n(C)c3ccccc3c21
inactive: growth inhibition [1] -1.81% | growth inhibition [2] 0.035% | viability increase [3] -4.13% | viability [4] 103% | viability [5] 89.5% | inhibition [6] 0.965% | RAM network inhibition [7] -0.15%

Cc1noc(C(=O)NCc2ccco2)c1Cl
inactive: growth inhibition [1] -10.3% | growth inhibition [2] -34.1% | viability increase [3] -3.01% | viability [4] 102% | viability [5] 101% | inhibition [6] 1.78% | RAM network inhibition [7] 2.4%

CS/C(=N\S(=O)(=O)c1ccc(N)cc1)NS(=O)(=O)c1cccs1
inactive: growth inhibition [1] -0.825% | growth inhibition [2] -11.5% | viability increase [3] -0.88% | viability [4] 103% | viability [5] 102% | inhibition [6] 0.23% | RAM network inhibition [7] 3.11%

COc1ccc(CCC(C(O)C(F)(F)F)S(=O)c2ccccc2)cc1 (stereo not drawn)
inactive: growth inhibition [1] -4.67% | growth inhibition [2] -15.5% | viability increase [3] -0.87% | viability [4] 95.4% | viability [5] 101% | inhibition [6] 0.54% | RAM network inhibition [7] 7.13%

Cc1cc(C(=O)NCc2ccc3c(c2)OCO3)n(-c2ccccc2)n1
inactive: growth inhibition [1] -8.49% | growth inhibition [2] -5.84% | viability increase [3] -0.01% | viability [4] 92.2% | viability [5] 96.3% | inhibition [6] 0.985% | RAM network inhibition [7] 4.44%

CCN(Cc1ccccc1)S(=O)(=O)c1ccc(S(=O)(=O)N2CCN(CCC#N)CC2)cc1
inactive: growth inhibition [1] -8.36% | growth inhibition [2] -8.88% | viability increase [3] -4.88% | viability [4] 90.7% | viability [5] 83.9% | inhibition [6] 1% | RAM network inhibition [7] 5.6%

O=C(CCNS(=O)(=O)c1cccc2nsnc12)NC1CCCc2ccccc21 (stereo not drawn)
inactive: growth inhibition [1] -9.18% | growth inhibition [2] -13.1% | viability increase [3] -4.33% | viability [4] 88.2% | viability [5] 90.3% | inhibition [6] 1.23% | RAM network inhibition [7] 0.26%

Cn1c(=O)c2nc(-c3ccc(Cl)cc3Cl)oc2c2ccccc21
inactive: growth inhibition [1] -12.5% | growth inhibition [2] -0.105% | viability increase [3] -3.1% | viability [4] 81.1% | viability [5] 77.6% | inhibition [6] 2.31% | RAM network inhibition [7] 3.74%

COc1ccc(-n2nc(C(=O)N3CCC(C#N)CC3)c3c4ccccc4n(C)c3c2=O)cc1
inactive: growth inhibition [1] -14.9% | growth inhibition [2] -27% | viability increase [3] -4.6% | viability [4] 92.2% | viability [5] 88.9% | inhibition [6] 1.95% | RAM network inhibition [7] 7.49%

Cc1ccc2oc(=O)c3cc(C(=O)N4CCN(C(=O)c5ccco5)CC4)sc3c2c1
inactive: growth inhibition [1] -9.32% | growth inhibition [2] -1.79% | viability increase [3] -2.75% | viability [4] 102% | viability [5] 99.5% | inhibition [6] 2.8% | RAM network inhibition [7] 3.77%

Cc1cc(C)cc(-n2cc3c(=O)n(C)c(=O)n(C)c3c2)c1
inactive: growth inhibition [1] -6.43% | growth inhibition [2] -0.345% | viability increase [3] -1.71% | viability [4] 102% | viability [5] 103% | inhibition [6] 0.155% | RAM network inhibition [7] 2.55%

COc1cc(NS(=O)(=O)c2ccc3c(c2)oc(=O)n3C)cc(OC)c1OC
inactive: growth inhibition [1] -3.74% | growth inhibition [2] 0.425% | viability increase [3] -4.97% | viability [4] 41.9% | viability [5] 35.5% | inhibition [6] -0.355% | RAM network inhibition [7] 2.41%

COC(=O)C1=CN(C)C=C(C(=O)OC)C1c1ccsc1
inactive: growth inhibition [1] -5% | growth inhibition [2] -4.37% | viability increase [3] -0.22% | viability [4] 104% | viability [5] 89.3% | inhibition [6] 1.96% | RAM network inhibition [7] 0.41%

O=C(CSc1nc2c(c(=O)n1-c1ccc(Cl)cc1)SCC2)NCc1ccco1
inactive: growth inhibition [1] -4.73% | growth inhibition [2] -0.115% | viability increase [3] -4.49% | viability [4] 86.2% | viability [5] 89% | inhibition [6] 0.225% | RAM network inhibition [7] 4.2%

CCOC(=O)C1CCN(C(=O)c2cc3c(-c4ccc(OC)c(OC)c4)nn(C)c3s2)CC1
inactive: growth inhibition [1] -7.02% | growth inhibition [2] -7.66% | viability increase [3] -2.04% | viability [4] 107% | viability [5] 98.9% | inhibition [6] 0.595% | RAM network inhibition [7] 5.7%

O=c1c(N2CCOCC2)nsnc1N1CCOCC1
inactive: growth inhibition [1] 8.28% | growth inhibition [2] -6.26% | viability increase [3] -1.68% | viability [4] 106% | viability [5] 95.8% | inhibition [6] 0.59% | RAM network inhibition [7] -2%

COc1ccc(-c2nc(=S)[nH][nH]2)cc1
inactive: growth inhibition [1] -5.89% | growth inhibition [2] -17% | viability increase [3] -1.62% | viability [4] 99% | viability [5] 89% | inhibition [6] 1.53% | RAM network inhibition [7] 5.26%

O=C(CSc1nnc(Cc2cc(=O)[nH]c(=O)[nH]2)n1-c1ccc(F)cc1)NC1CCCC1
inactive: growth inhibition [1] -14.8% | growth inhibition [2] -7.13% | viability increase [3] -1.18% | viability [4] 105% | viability [5] 102% | inhibition [6] 0.96% | RAM network inhibition [7] 6.6%

Fc1ccccc1COc1ccc(/C=N/n2cnnc2)cc1
inactive: growth inhibition [1] 3.41% | growth inhibition [2] 23.7% | viability increase [3] -1.78% | viability [4] 102% | viability [5] 95.4% | inhibition [6] 2.11% | RAM network inhibition [7] 2.09%

Cc1ccccc1OCC(=O)Nc1ccccc1N1CCOCC1
inactive: growth inhibition [1] -1.63% | growth inhibition [2] 6.71% | viability increase [3] -5.31% | viability [4] 91.7% | viability [5] 84.7% | inhibition [6] 1.22% | RAM network inhibition [7] 6.55%

Cc1cc2cc(CNS(=O)(=O)c3ccccc3)ccc2n1C
inactive: growth inhibition [1] -4.47% | growth inhibition [2] 3.34% | viability increase [3] -1.48% | viability [4] 85.2% | viability [5] 86.2% | inhibition [6] 0.71% | RAM network inhibition [7] 2.49%

CCCc1ccc2c(N)c(C#N)sc2n1
inactive: growth inhibition [1] -9.88% | growth inhibition [2] 2.12% | viability increase [3] 0.61% | viability [4] 111% | viability [5] 104% | inhibition [6] 0.235% | RAM network inhibition [7] -0.37%
